Experimental data collected from several papers.
Compare with care: the assays were run in different laboratories.
Target: Serine/threonine-protein kinase N1 (PKN1, Homo sapiens, UniProt Q16512)

Structure (SMILES)	assay	conditions	quantity	result
COc1cc(-c2cn(C3CCc4c(F)cccc4N(CC(F)(F)F)C3=O)nn2)ccc1-n1cnc(C)c1 (centres unmarked)	cell-free assay, competition with immobilised ligand	1 µM	remaining binding	96%
COc1cc2ncnc(Nc3ccc(Oc4ccccc4)cc3C)c2cc1OC	enzyme activity, inhibitor	1 µM	inhibition	4%
Cn1c2c(c3ccc(Cl)c(Cl)c31)C(C#N)C1(CCOCC1)NC2=O (centres unmarked)	thermal stability, DSF	10 µM	ΔTm	0.2 °C
C[C@@]1(Cc2ccc(C#N)cc2)C(=O)N(c2cc(Cl)cc(Cl)c2)c2ncc(C(=O)NC3(c4nc(C5CCC5)no4)CC3)n21	cell-free assay, competition with immobilised ligand	1 µM	remaining binding	100%
O=C1NC(=O)c2cc(Nc3ccc(F)cc3)c(Nc3ccc(F)cc3)cc21	cell-free assay	0.5 µM	remaining signal	97.7%
COc1ncc(Nc2ncc([C@@H](C)N3CCN(S(C)(=O)=O)CC3)cc2-c2nc(C)nc(N)n2)cc1F	enzyme activity, inhibitor	1 µM	activity vs control	94%
Cc1c[nH]c2nccc(Oc3c(F)cc(Nc4cc(Cl)nc(N)n4)cc3F)c12	cell-free assay, competition with immobilised ligand	0.1 µM	remaining binding	72%
CCCCNc1ncc2c(-c3ccc(F)cc3)nn(C[C@H]3CC[C@H](N)CC3)c2n1	target engagement in cells, inhibitor, chemoproteomics	20 mM	inhibition	-43.3%
Nc1ncnc2occ(-c3ccc(NC(=O)Nc4cc(C(F)(F)F)ccc4F)cc3)c12	cell-free assay, inhibitor	20 µM	remaining signal	83%
O=C(CSc1nc2nccnc2c(=O)n1CCc1ccccc1)Nc1nccs1	enzyme activity, inhibitor	10 µM	inhibition	4%
Cn1c2c(c3ccc(Cl)c(Cl)c31)C(C#N)C1(CCCC1)NC2=O (centres unmarked)	thermal stability, DSF	10 µM	ΔTm	-0.5 °C
CC[C@@H]1C(=O)N(C)c2cnc(Nc3ccc(C(=O)NC4CCN(C)CC4)cc3OC)nc2N1C1CCCC1	enzyme activity, inhibitor	1 µM	activity vs control	77%
CCCOc1ccc([C@H]2[C@H](C(=O)O)[C@@H](c3ccc4c(c3)OCO4)CN2CC(=O)Nc2c(CC)cccc2CC)cc1	cell-free assay, competition with immobilised ligand	1 µM	remaining binding	87%
Cl.OC1CCC(Nc2ncc3nc(Nc4c(F)cc(F)cc4F)n(C4CCOC4)c3n2)CC1 (centres unmarked)	enzyme activity, inhibitor	1 µM	activity vs control	98%
COc1cccc2c(NCc3ccccc3)nc(-n3c(N)nc4ccccc43)nc12	target engagement in cells, inhibitor, chemoproteomics	20 mM	inhibition	0.9%
CC(C)NC[C@@H](C(=O)N1CCN(c2ncnc3c2[C@H](C)C[C@H]3O)CC1)c1ccc(Cl)cc1	enzyme activity, inhibitor	1 µM	activity vs control	1%
CS(=O)(=O)NCC[C@H](NC(=O)c1cncc2c1cnn2-c1ccc(F)cc1)c1ccnc(S(C)(=O)=O)c1	cell-free assay, competition with immobilised ligand	1 µM	remaining binding	100%
CC(C)(C)c1nc2c(s1)c1nc(N)ncc1c1ccc(NS(=O)(=O)c3c(F)cccc3F)c(F)c12	enzyme activity, inhibitor, radiometric	1 µM	remaining activity	102%
CC(=O)c1c(C)c2cnc(Nc3ccc(N4CCNCC4)cn3)nc2n(C2CCCC2)c1=O.Cl	enzyme activity, inhibitor	1 µM	activity vs control	96%

Structure (SMILES)	assay	conditions	quantity	result
CCOc1cc(-c2nncn2C)ccc1Nc1ncc2cc(C)nc(NCC(C)(C)C)c2n1	enzyme activity, inhibitor, FRET	1 µM	inhibition	< 15%
CCCS(=O)(=O)Nc1ccc(F)c(C(=O)c2c[nH]c3ncc(-c4ccc(Cl)cc4)cc23)c1F	enzyme activity, inhibitor	1 µM	inhibition	< 10%
Cc1ccc(C(=O)NCc2ccsc2)cc1C#Cc1cn(C(C)C)c2ncnc(N)c12	enzyme activity, inhibitor	1 µM	activity vs control	93%
Oc1ccc(-c2nc(-c3ccncc3)c(-c3ccc(F)cc3)[nH]2)cc1	cell-free assay	0.5 µM	remaining signal	78.9%
C[C@@H](c1ccc2nccn2c1)n1nnc2ncc(-c3cnn(C)c3)nc21	enzyme activity, inhibitor	1 µM	activity vs control	91%
COc1cc(-c2cc(-c3ccc(N4CCNCC4)cc3)cnc2C)cc(OC)c1OC	enzyme activity, inhibitor	0.1 µM	inhibition	10%
C[C@H]1CCN(c2nccc(-c3cnn4ncccc34)n2)C1	binding	1 µM	remaining binding	100%
CN(C)C1CCN(CC#Cc2nn(C3CCCC3)c3nc(NCc4ccccc4)ncc23)C1 (centres unmarked)	enzyme activity, inhibitor, FRET	1 µM	inhibition	1%
COc1ccc(-c2cc3nccn3c(Nc3ncccc3C(N)=O)n2)cc1OC.Cl	enzyme activity, inhibitor	1 µM	activity vs control	50%
Cc1sc(C(=O)NC2COC2)cc1-n1cc(NC(=O)Nc2c(F)cccc2Cl)cn1	enzyme activity, inhibitor	10 µM	remaining activity	76.8%
CNC(=O)Nc1ccc2c(c1)CC[C@@]21OC(=O)N(CC(=O)N(Cc2ccc(F)cc2)[C@@H](C)C(F)(F)F)C1=O	cell-free assay, competition with immobilised ligand	1 µM	remaining binding	85%
CCN1CCC2(CC1)NC(=O)c1c(c3ccc(Cl)c(Cl)c3n1C)C2C#N (racemic)	thermal stability, DSF	10 µM	ΔTm	1 °C
O=S(=O)(c1cccc2cnccc12)N1CCCNCC1	cell-free assay	0.5 µM	remaining signal	40.5%
CN(C(=O)c1ccccc1)c1cc(N(C)c2ccc3c(c2)CCc2ccc(C(=O)NCCN4CCOCC4)cc2C3=O)ccc1F	cell-free assay, competition with immobilised ligand	1 µM	remaining binding	100%
Cn1cncc1C1=CN(c2ncnc3[nH]cnc23)CCS1	enzyme activity, inhibitor, radiometric	2 µM	inhibition	87.7%
COc1cc2ncnc(Nc3ccc(F)c(Cl)c3)c2cc1OCCCN1CCOCC1	cell-free assay	0.5 µM	remaining signal	105%
Cc1cc(F)c(Nc2ncnc3cc(OCc4ccccc4)ccc23)cc1O.Cl	enzyme activity, inhibitor	1 µM	activity vs control	89%
FC(F)(F)c1ccc2c(c1)nc(-c1cccnc1)n2C1CC1	cell-free assay, competition with immobilised ligand	1 µM	remaining binding	100%
C[S+]([O-])c1ccc(-c2nc(-c3ccncc3)c(-c3ccc(F)cc3)[nH]2)cc1 (centres unmarked)	cell-free assay	0.5 µM	remaining signal	96.5%
